Data: ChEMBL document CHEMBL1153829, “Exploiting chemical libraries, structure, and genomics in the search for kinase inhibitors” (Science, 1998)
Active and inactive are the calls of the source. The calls are words filed in the database; no cut-off is given here.

Tests used:
[1] = target: Cyclin-dependent kinase 1/cyclin B1 (Homo sapiens, UniProt P06493); assay: Inhibition of human cdc2/cyclin B assessed as [32P] incorporation in histone H1 from [gamma32P]ATP; type: protein-complex assay
[2] = target: Serine/threonine-protein kinase KIN28 (Saccharomyces cerevisiae S288c, UniProt P06242); assay: Inhibition of yeast W303 Kin28 phosphorylation assessed as [32P] incorporation in histone H1 from [gamma32P]ATP by scintillation counting
Saccharomyces cerevisiae [3] = assay: Increase in YBR296c mRNA level in delta snq2, delta pdr5 and delta erg6 knock out yeast YRP1 at 25 µM after 2 hrs by high-density oligonucleotide array; type: functional, organism-based; settings: 25 M
Method in brief: (§1)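 Drug-sensitized S. cerevisiae cultures grown to late logarithmic phase, then exposed to 25 μM inhibitor for 2 h. Polyadenylated mRNA isolated, converted to biotin-labeled cRNA and hybridized to a set of four high-density arrays carrying more than 260,000 25-nucleotide oligomers. Transcripts scored as changed when they shifted more than twofold in triplicate hybridizations for each of two independent experiments.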

Saccharomyces cerevisiae [4] = assay: Increase in CTT1 mRNA level in delta snq2, delta pdr5 and delta erg6 knock out yeast YRP1 at 25 µM after 2 hrs by high-density oligonucleotide array; type: functional, organism-based; settings: 25 M; method in brief: as §1
Saccharomyces cerevisiae [5] = assay: Growth inhibition of delta snq2, delta pdr5 and delta erg6 knock out yeast YRP1 assessed as induction of uniform arrest morphology; type: functional, organism-based
Saccharomyces cerevisiae [6] = assay: Growth inhibition of delta snq2, delta pdr5 and delta erg6 knock out yeast YRP1 after 2 hrs; type: functional
Saccharomyces cerevisiae [7] = assay: Increase in HSP12 mRNA level in delta snq2, delta pdr5 and delta erg6 knock out yeast YRP1 at 25 µM after 2 hrs by high-density oligonucleotide array; type: functional, organism-based; method in brief: as §1
Saccharomyces cerevisiae [8] = assay: Increase in PHO81 mRNA level in delta snq2, delta pdr5 and delta erg6 knock out yeast YRP1 at 25 µM after 2 hrs by high-density oligonucleotide array; type: functional, organism-based; settings: 25 M; method in brief: as §1
[9] = target: Meiotic mRNA stability protein kinase SSN3 (Saccharomyces cerevisiae S288c, UniProt P39073); assay: Inhibition of yeast W303 Srb10 phosphorylation assessed as [32P] incorporation in histone H1 from [gamma32P]ATP by scintillation counting
[10] = target: Serine/threonine-protein kinase CAK1 (Saccharomyces cerevisiae S288c, UniProt P43568); assay: Inhibition of yeast W303 Cak1 phosphorylation assessed as [32P] incorporation in histone H1 from [gamma32P]ATP by scintillation counting
Saccharomyces cerevisiae [11] = assay: Increase in PHO80 mRNA level in delta snq2, delta pdr5 and delta erg6 knock out yeast YRP1 at 25 µM after 2 hrs by high-density oligonucleotide array; type: functional, organism-based; method in brief: as §1
[12] = target: Cyclin-dependent protein kinase PHO85 (Saccharomyces cerevisiae S288c, UniProt P17157); assay: Inhibition of yeast W303 Pho85 phosphorylation assessed as [32P] incorporation in histone H1 from [gamma32P]ATP by scintillation counting
Saccharomyces cerevisiae [13] = assay: Increase in PHO84 mRNA level in delta snq2, delta pdr5 and delta erg6 knock out yeast YRP1 at 25 µM after 2 hrs by high-density oligonucleotide array; type: functional, organism-based; method in brief: as §1
Saccharomyces cerevisiae [14] = assay: Increase in PHO5 mRNA level in delta snq2, delta pdr5 and delta erg6 knock out yeast YRP1 at 25 µM after 2 hrs by high-density oligonucleotide array; type: functional, organism-based; method in brief: as §1
Saccharomyces cerevisiae [15] = assay: Increase in UB14 mRNA level in delta snq2, delta pdr5 and delta erg6 knock out yeast YRP1 at 25 µM after 2 hrs by high-density oligonucleotide array; type: functional, organism-based; method in brief: as §1
[16] = target: T1, Cyclin-dependent kinase 1 (Saccharomyces cerevisiae S288c, UniProt P00546); assay: Inhibition of yeast W303 cdc28 phosphorylation assessed as [32P] incorporation in histone H1 from [gamma32P]ATP by scintillation counting
Saccharomyces cerevisiae [17] = assay: Increase in PHO8 mRNA level in delta snq2, delta pdr5 and delta erg6 knock out yeast YRP1 at 25 µM after 2 hrs by high-density oligonucleotide array; type: functional, organism-based; method in brief: as §1
Saccharomyces cerevisiae [18] = assay: Growth inhibition of delta snq2, delta pdr5 and delta erg6 knock out yeast YRP1 assessed as synchronization by FACS analysis; type: functional, organism-based
Saccharomyces cerevisiae [19] = assay: Increase in PCL5 mRNA level in delta snq2, delta pdr5 and delta erg6 knock out yeast YRP1 at 25 µM after 2 hrs by high-density oligonucleotide array; type: functional, organism-based; method in brief: as §1
MRC5 [20] = assay: Cell cycle arrest in human MRC5 cells assessed as accumulation at G1/S phase at high concentration after 18 hrs by FACS analysis; type: functional, cell-based
MRC5 [21] = assay: Cell cycle arrest in human MRC5 cells assessed as accumulation at G2/M phase at high concentration after 18 hrs by FACS analysis; type: functional, cell-based
MRC5 [22] = assay: Cell cycle arrest in human MRC5 cells assessed as accumulation at G1/S phase at low concentration after 18 hrs by FACS analysis; type: functional, cell-based
[23] = target: Mitogen-activated protein kinase 3 (Homo sapiens, UniProt P27361); assay: Inhibition of human Erk1
[24] = target: Protein kinase C eta type (Homo sapiens, UniProt P24723); assay: Inhibition of human PKCeta
[25] = target: Protein kinase C alpha type (Homo sapiens, UniProt P17252); assay: Inhibition of human PKCalpha
[26] = Inhibition of human Raf kinase
[27] = Inhibition of human v-abl
[28] = target: Protein kinase C gamma type (Homo sapiens, UniProt P05129); assay: Inhibition of human PKCgamma
[29] = target: Glycogen synthase kinase-3 beta (Homo sapiens, UniProt P49841); assay: Inhibition of human GSK3-beta
[30] = target: Protein kinase C delta type (Homo sapiens, UniProt Q05655); assay: Inhibition of human PKCdelta
[31] = target: Cyclin-dependent kinase 4/cyclin D1 (Homo sapiens, UniProt P11802); assay: Inhibition of human cdk4/cyclin D1; type: protein-complex assay
[32] = target: Protein kinase C epsilon type (Homo sapiens, UniProt Q02156); assay: Inhibition of human PKCepsilon
[33] = target: c-Jun N-terminal kinase, JNK (Homo sapiens, UniProt P45983+P53779+P45984); assay: Inhibition of human JNK
Casein kinase 2 = Casein kinase 2 (Homo sapiens, UniProt P67870+P68400+P19784+Q8NEV1); assay: Inhibition of human casein kinase 2; type: protein assay
[34] = Inhibition of human cAMP-dependent protein kinase
[35] = Inhibition of human cGMP-dependent protein kinase
[36] = target: T2, Protein kinase C beta type (Homo sapiens, UniProt P05771); assay: Inhibition of human PKCbeta1
[37] = target: T2, Protein kinase C beta type; assay: Inhibition of human PKCbeta2
[38] = target: Protein kinase C zeta type (Homo sapiens, UniProt Q05513); assay: Inhibition of human PKCzeta
[39] = Inhibition of human casein kinase 1
Cdc2 [40] = target: T3, Cdc2 (Patiria pectinifera, UniProt Q17066); assay: Inhibition of starfish cdc2/cyclin B assessed as [32P] incorporation in histone H1 from 1.5 mM [gamma32P]ATP
Insulin receptor = Insulin receptor (Homo sapiens, UniProt P06213); assay: Inhibition of human insulin receptor
KM12 = assay: Growth inhibition human KM12 cells; type: functional
[41] = Growth inhibition human NCI60 cells; type: functional
[42] = target: Cyclin-dependent kinase 5/CDK5 activator 1 (Homo sapiens, UniProt Q00535); assay: Inhibition of human cdk5/p35; type: protein-complex assay
[43] = target: T4, Cyclin-dependent kinase 2 (Homo sapiens, UniProt P24941); assay: Inhibition of human cdk2/cyclin E
[44] = target: T1, Cyclin-dependent kinase 1; assay: Inhibition of Saccharomyces cerevisiae cdc28
[45] = target: T4, Cyclin-dependent kinase 2; assay: Inhibition of human cdk2/cyclin A
Cdc2 [46] = target: T3, Cdc2; assay: Inhibition of starfish cdc2/cyclin B assessed as [32P] incorporation in histone H1 from 150 µM [gamma32P]ATP
NCI-H522 = assay: Growth inhibition human NCI-H522 cells; type: functional

T2 sequence (P05771 whole entry): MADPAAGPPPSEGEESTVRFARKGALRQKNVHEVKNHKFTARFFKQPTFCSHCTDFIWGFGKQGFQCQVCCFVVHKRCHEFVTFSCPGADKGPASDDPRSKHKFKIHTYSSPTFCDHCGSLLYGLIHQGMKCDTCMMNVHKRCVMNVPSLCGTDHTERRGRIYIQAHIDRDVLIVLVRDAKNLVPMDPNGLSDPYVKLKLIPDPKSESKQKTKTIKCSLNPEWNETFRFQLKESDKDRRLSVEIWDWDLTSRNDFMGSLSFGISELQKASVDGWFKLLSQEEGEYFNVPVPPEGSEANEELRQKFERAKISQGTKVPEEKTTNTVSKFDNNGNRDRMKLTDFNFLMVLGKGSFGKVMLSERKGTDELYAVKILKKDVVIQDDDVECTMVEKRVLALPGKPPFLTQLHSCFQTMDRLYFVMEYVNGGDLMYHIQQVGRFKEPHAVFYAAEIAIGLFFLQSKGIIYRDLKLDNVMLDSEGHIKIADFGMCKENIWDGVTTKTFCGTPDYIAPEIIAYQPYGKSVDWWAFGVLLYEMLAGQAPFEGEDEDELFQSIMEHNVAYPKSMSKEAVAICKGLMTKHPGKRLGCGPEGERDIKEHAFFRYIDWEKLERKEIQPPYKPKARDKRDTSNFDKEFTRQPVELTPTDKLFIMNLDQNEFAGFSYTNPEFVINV
T1 sequence (P00546 whole entry): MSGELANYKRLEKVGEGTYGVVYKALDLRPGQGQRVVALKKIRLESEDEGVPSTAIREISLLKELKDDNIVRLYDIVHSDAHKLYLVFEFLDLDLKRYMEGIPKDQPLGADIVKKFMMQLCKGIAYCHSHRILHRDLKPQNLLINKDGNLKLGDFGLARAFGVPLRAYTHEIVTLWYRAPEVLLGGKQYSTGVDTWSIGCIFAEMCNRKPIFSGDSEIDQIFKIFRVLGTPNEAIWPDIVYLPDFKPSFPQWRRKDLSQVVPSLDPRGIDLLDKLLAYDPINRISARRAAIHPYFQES
Chain of Protein kinase C delta type (Q05655 whole entry): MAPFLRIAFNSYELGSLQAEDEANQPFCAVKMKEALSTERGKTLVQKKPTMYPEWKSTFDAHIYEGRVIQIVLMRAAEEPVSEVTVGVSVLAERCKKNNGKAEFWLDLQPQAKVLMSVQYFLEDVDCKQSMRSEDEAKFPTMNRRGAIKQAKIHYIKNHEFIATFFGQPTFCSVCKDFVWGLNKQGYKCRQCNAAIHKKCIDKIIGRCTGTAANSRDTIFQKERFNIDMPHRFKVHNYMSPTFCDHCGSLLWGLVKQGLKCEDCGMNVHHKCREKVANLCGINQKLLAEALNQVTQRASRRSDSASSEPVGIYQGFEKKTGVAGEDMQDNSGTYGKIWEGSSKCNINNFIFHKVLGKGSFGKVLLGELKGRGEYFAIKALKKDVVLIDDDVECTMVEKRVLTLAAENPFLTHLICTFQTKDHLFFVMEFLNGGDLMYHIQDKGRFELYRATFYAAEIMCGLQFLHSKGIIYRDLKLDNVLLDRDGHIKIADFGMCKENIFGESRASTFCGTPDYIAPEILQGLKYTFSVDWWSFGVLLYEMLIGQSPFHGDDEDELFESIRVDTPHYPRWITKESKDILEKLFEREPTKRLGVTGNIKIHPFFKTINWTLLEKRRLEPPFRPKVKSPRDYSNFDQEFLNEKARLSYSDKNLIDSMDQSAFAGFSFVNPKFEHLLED
Chain of Protein kinase C eta type (P24723 whole entry): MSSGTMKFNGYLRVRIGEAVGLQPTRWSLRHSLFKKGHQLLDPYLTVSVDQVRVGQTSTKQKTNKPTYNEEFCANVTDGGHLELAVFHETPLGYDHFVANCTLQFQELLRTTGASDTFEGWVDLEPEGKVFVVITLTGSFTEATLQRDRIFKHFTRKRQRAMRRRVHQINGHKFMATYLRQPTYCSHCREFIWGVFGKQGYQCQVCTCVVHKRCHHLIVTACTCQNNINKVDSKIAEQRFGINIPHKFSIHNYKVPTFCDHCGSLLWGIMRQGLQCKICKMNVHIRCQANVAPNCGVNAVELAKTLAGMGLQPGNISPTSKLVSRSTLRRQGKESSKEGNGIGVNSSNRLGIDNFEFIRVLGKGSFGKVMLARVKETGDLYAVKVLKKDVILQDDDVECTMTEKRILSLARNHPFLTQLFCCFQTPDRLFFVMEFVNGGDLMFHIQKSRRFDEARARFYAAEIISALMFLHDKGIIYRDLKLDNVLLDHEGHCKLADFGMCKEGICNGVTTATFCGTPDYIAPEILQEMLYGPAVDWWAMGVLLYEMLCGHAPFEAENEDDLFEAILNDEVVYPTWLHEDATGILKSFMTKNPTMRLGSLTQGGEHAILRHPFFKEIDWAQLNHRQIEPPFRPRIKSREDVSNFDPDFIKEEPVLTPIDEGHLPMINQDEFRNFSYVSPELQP
Chain of Mitogen-activated protein kinase 3 (P27361 whole entry): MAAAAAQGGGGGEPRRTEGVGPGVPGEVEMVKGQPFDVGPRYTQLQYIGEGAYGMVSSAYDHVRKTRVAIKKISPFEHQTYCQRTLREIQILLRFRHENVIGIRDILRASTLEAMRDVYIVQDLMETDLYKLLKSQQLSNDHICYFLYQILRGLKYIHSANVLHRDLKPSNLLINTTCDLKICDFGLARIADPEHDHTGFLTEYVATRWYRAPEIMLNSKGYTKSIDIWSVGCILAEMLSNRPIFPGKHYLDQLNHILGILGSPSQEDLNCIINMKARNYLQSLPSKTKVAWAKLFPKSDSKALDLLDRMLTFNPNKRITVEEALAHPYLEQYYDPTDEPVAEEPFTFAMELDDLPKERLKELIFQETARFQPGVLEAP
Chain of Glycogen synthase kinase-3 beta (P49841 whole entry): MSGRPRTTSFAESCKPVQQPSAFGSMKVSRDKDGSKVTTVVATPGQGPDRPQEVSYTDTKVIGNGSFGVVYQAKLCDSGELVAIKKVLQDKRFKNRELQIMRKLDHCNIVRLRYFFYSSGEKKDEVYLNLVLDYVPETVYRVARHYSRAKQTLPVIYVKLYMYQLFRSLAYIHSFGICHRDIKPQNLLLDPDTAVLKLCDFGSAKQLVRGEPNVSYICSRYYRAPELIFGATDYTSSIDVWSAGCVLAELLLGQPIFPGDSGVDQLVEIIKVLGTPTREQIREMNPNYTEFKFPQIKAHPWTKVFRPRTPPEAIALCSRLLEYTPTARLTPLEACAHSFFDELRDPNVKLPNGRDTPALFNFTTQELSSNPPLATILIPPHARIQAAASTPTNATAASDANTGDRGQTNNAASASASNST
Chain of Cyclin-dependent kinase 4/cyclin D1 (P11802 whole entry): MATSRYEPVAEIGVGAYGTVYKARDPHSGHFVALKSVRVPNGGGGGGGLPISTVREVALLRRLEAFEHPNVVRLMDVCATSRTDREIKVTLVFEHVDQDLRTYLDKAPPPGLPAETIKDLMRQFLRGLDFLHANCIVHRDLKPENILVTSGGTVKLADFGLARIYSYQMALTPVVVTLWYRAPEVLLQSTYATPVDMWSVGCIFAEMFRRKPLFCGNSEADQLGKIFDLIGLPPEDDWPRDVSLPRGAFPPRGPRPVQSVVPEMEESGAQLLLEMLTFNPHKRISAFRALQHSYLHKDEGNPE
Chain of Cyclin-dependent kinase 4/cyclin D1 (P24385 whole entry, further chain): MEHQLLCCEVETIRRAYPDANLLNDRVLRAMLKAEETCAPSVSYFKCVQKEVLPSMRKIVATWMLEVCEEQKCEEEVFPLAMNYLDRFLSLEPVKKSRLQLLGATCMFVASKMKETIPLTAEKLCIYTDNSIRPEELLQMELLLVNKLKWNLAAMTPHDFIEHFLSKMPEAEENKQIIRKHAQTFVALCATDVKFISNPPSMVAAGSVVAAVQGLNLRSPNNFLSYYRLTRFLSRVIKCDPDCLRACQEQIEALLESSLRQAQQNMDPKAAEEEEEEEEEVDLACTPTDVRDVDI
Chain of Protein kinase C zeta type (Q05513 whole entry): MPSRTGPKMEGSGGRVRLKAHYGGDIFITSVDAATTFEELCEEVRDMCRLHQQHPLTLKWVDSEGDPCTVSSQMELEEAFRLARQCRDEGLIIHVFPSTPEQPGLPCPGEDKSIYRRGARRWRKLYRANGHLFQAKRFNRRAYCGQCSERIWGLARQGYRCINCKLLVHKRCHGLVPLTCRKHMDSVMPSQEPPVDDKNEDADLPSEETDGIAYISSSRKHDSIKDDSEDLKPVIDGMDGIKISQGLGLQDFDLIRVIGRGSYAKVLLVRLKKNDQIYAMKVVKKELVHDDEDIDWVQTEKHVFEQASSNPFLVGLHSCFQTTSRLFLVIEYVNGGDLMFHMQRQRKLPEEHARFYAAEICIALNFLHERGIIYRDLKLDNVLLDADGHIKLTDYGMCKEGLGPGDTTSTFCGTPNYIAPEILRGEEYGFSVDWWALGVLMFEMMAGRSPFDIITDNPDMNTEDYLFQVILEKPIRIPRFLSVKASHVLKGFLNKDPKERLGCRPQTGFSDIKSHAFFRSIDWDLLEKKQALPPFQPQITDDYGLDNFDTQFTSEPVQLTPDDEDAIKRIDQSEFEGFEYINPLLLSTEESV

CC(C)n1cnc2c(Nc3cccc(Cl)c3)nc(NCCO)nc21
IC50 [1]: 0.34 µM

CC(C)n1cnc2c(N(C)c3cccc(Cl)c3)nc(NCCO)nc21
IC50 [2]: > 500 µM
Activity (Saccharomyces cerevisiae [3]): inactive
Activity (Saccharomyces cerevisiae [4]): inactive
Activity (Saccharomyces cerevisiae [5]): inactive
GI50 (Saccharomyces cerevisiae [6]): 200 µM
Activity (Saccharomyces cerevisiae [7]): inactive
Activity (Saccharomyces cerevisiae [8]): inactive
IC50 [9]: > 500 µM
IC50 [10]: > 500 µM
Activity (Saccharomyces cerevisiae [11]): inactive
IC50 [12]: > 500 µM
Activity (Saccharomyces cerevisiae [13]): inactive
Activity (Saccharomyces cerevisiae [14]): inactive
Activity (Saccharomyces cerevisiae [15]): inactive
IC50 [16]: > 500 µM
Activity (Saccharomyces cerevisiae [17]): inactive
Activity (Saccharomyces cerevisiae [18]): inactive
Activity (Saccharomyces cerevisiae [19]): inactive

COc1ccc(CNc2nc(N(CCO)CCO)nc3c2ncn3C(C)C)cc1
Activity (MRC5 [20]): Active
Activity (MRC5 [21]): Active
Activity (MRC5 [22]): Active

CC(C)[C@H](CO)Nc1nc(Nc2ccc(C(=O)O)c(Cl)c2)c2ncn(C(C)C)c2n1 [PURVALANOL B]
IC50 [23]: 3.33 µM
IC50 [24]: > 100 µM
IC50 [25]: > 100 µM
IC50 [26]: > 10 µM
IC50 [27]: > 100 µM
IC50 [28]: > 100 µM
IC50 [29]: > 10 µM
IC50 [30]: > 100 µM
IC50 [31]: > 10 µM
IC50 [32]: > 100 µM
IC50 [33]: > 10 µM
IC50 (Casein kinase 2): > 10 µM
IC50 [34]: 3.8 µM
IC50 [35]: > 100 µM
IC50 [36]: > 100 µM
IC50 [37]: > 100 µM
IC50 [38]: > 100 µM
IC50 [39]: > 3.33 µM

CC(C)[C@H](CO)Nc1nc(Nc2cccc(Cl)c2)c2ncn(C(C)C)c2n1 [PURVALANOLA]
IC50 [23]: 9 µM
IC50 [24]: > 100 µM
IC50 [25]: > 10 µM
IC50 [26]: > 1 µM
IC50 [27]: > 10 µM
IC50 [28]: > 10 µM
IC50 [29]: > 10 µM
IC50 [30]: > 100 µM
IC50 [31]: 0.85 µM
IC50 [32]: > 100 µM
IC50 [33]: > 1 µM
IC50 (Cdc2 [40]): 0.5 µM
IC50 (Insulin receptor): 5 µM
IC50 (Casein kinase 2): > 10 µM
GI50 (KM12): 0.076 µM
IC50 [34]: 9 µM
GI50 [41]: 2 µM
IC50 [42]: 0.075 µM
IC50 [35]: > 10 µM
IC50 [36]: > 10 µM
IC50 [43]: 0.035 µM
IC50 [44]: 0.08 µM
IC50 [45]: 0.07 µM
IC50 [37]: > 10 µM
IC50 [38]: > 100 µM
IC50 (Cdc2 [46]): 0.04 µM
IC50 [39]: > 3.33 µM
GI50 (NCI-H522): 0.347 µM
